DSG3 Ab inh – human desmoglein-3 autoantibody binding inhibition. DSG3-coupled beads, scFv-anti-DSG3-GFP binding, flow cytometry; active compounds read low. binding (percent of control), % at 10 µM. 310,000 tested, 0.48% active;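 active means binding more than 3 SD below its plate's average and above zero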;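 further: hits lower antibody fragment binding to DSG3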
LMPTP block – blocks human LMPTP phosphatase. inhibition, % at 20 µM. P24666. 360,000 tested, 0.22% active. recombinant LMPTP-A, OMFP fluorogenic substrate, fluorescence intensity;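 active means compounds that cut the enzyme signal by at least half of the control window in the single-dose screen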;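 further: plate controls were DMSO wells with enzyme plus substrate for no effect and substrate without enzyme for full effect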
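material = LMPTP-A | quantity = 0.625 nM enzyme | reagent = OMFP substrate, 400 µM final | buffer or medium = Bis-Tris pH 6.0, DTT, detergent | detection = endpoint fluorescence intensity from OMFP dephosphorylation | dosing = single 20 µM dose | read-out basis = % inhibition relative to no-enzyme and uninhibited control wells | control set = no-enzyme and uninhibited controls | timing = 50 min at room temperature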
Scp1 inh – blocks human Scp-1 phosphatase activity; inhibition, % at 20 µM; AID 493091; 340,000 tested, 0.88% active; Q9GZU7; Recombinant Scp1, phosphopeptide, malachite green phosphate absorbance;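 active means inhibition above about 50% at 20 µM, limit read from the data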;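 further: plate controls were DMSO wells with enzyme for no effect and wells lacking enzyme for full effect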
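Material: truncated SCP-1 phosphatase (76-261aa) / Buffer or medium: 50 mM Tris acetate pH 5.5, 0.005% Tween-20, 10 mM MgCl2 / Compound dosing: one concentration, 20 µM, with 1.0% DMSO / Incubation: 45 min room-temperature reaction, 5 min colour, 30 min stabiliser / Detection: colorimetric free-phosphate detection, absorbance 630 nm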
SUMO1 PPI mod – modulators of human SUMO1-mediated protein-protein interactions; SUMO1 binding to a labelled peptide, TR-FRET, 1 h; inhibition, % at 20 µM; 360,000 tested, 0.33% active; in the data active means inhibition above about 37%
Target sequence (P63165 whole entry, looked up): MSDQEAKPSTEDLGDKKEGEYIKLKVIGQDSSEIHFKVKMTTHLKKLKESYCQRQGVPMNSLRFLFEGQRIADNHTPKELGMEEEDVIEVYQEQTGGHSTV
STEP block – blocks human striatal-enriched tyrosine phosphatase; inhibition, % at 20 µM; P54829; recombinant STEP, OMFP fluorogenic substrate, fluorescence; AID 588621; 360,000 tested, 0.25% active;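 active means inhibition at 20 µM, scaled per plate between control wells, above about 37%, limit read from the data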;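 further: 0% = DMSO with enzyme and substrate and 100% = substrate only without enzyme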
Target sequence (P54829 whole entry, looked up): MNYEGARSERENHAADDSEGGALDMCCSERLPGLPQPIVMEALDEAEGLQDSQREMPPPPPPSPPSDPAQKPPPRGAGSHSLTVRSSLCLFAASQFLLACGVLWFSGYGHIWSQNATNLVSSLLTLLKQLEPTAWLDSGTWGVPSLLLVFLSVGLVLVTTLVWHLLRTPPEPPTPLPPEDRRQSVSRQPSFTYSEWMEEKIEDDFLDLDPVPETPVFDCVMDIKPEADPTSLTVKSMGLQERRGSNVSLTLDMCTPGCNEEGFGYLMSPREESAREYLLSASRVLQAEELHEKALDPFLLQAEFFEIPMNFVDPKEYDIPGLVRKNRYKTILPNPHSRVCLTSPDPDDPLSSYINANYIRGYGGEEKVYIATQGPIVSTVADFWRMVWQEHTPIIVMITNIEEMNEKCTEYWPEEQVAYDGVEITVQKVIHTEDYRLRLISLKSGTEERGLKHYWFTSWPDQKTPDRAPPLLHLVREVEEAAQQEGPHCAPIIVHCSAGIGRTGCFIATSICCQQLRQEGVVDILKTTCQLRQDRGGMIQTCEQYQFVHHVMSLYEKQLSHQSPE
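Material: STEP (striatal-enriched tyrosine phosphatase) enzyme, cell-free; Compound dosing: 20 µM single dose in 1% DMSO; Technique: fluorescence read at 480 nm ex / 540 nm em; Times: reaction 20 min, ambient temperature; Medium: 50 mM Bis-Tris pH 6.0 with 2.5 mM DTT and 0.005% Tween 20; Also added: OMFP at 25 µM.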
Starred values were filed as active, the others as inactive; i = inactive; . = no result given. In the library only some 1.7% were active in any assay of this set; here they are far more common.

SMILES | DSG3 Ab inh | LMPTP block | Scp1 inh | SUMO1 PPI mod | STEP block
C/C=C/C(=O)Nc1cccc(C2=NOC3(C2)C[C@@H](C(N)=O)N(C(=O)c2cc([N+](=O)[O-])cc([N+](=O)[O-])c2C)C3)c1 (stereo not given in full) | 101 | -2 | 2 | -28 | -3
Cc1ccccc1NC(=O)C1CCCN1S(=O)(=O)c1ccc2c(c1)n(C)c(=O)c(=O)n2C (stereo not given) | 102 | -2 | -10 | 5 | -8
O=C(O)c1ccc(-c2noc(-c3cccc(F)c3)n2)cc1 | 103 | -2 | 22 | 9 | -1
COc1ccc(C(C)(C)NC(=O)C2CCC(=O)N(CCCN3CCCC3=O)C2)cc1 (stereo not given) | 104 | 0 | -7 | 5 | 0
COc1ccc(-c2cn3c(C)c(C(=O)Nc4cccc(NC(C)=O)c4)sc3n2)cc1 | 80* | -1 | 20 | 2 | 2
Cc1ccc2[nH]c(C)c(/C=C/c3cc[n+](C)cc3)c2c1 | 380 | 6 | 12 | -173 | -15
COc1cccc2c1[C@@H]1CN(CCCCn3c(=O)[nH]c4c(sc5ncc(-c6ccccc6)nc54)c3=O)C[C@@H]1CO2 | 114 | 67* | 14 | -17 | 6
COc1cccc(NC(=O)C2CCCC2)c1 | 106 | -1 | -8 | -3 | 1
CN(C)c1nc(N)nc(/C(C#N)=C/C2CC3C=CC2C3)n1 (stereo not given) | 104 | 67* | -3 | 4 | 0
COc1ccc(C(C)(O)c2nc(-c3cnc4ccccc4c3)cs2)cc1 (stereo not given) | . | 1 | . | -13 | -1
NC(=O)C1CCN(C(=S)c2ccc(-c3ccc(Br)cc3)o2)CC1 | 95 | -1 | -3 | -7 | 95*
CC(C)c1ccc(NC(=O)Nc2nnc([C@@H]3C[C@H](O)[C@@H](CO)O3)s2)cc1 | . | -1 | . | 6 | 0
CN(C)c1nc(N)ncc1-c1ccc(Oc2ccccc2)cc1 | 79* | 8 | 7 | 3 | 3
COC(=O)NN1C(=O)C(c2ccccc2)=C(c2ccc(Cl)cc2)C1=O | . | 2 | -4 | -14 | 0
O=C(c1cccc(NC2=NC3CS(=O)(=O)CC3S2)c1)N1CCN(c2cccc(Cl)c2)CC1 (stereo not given) | 102 | 0 | -14 | 1 | 3
O=C1c2c(O)ccc(O)c2C(=O)c2c(NCCNCCO)ccc(NCCNCCO)c21 | 101 | 8 | -15 | 93* | 14
CC(C)C(=O)NNS(=O)(=O)c1ccccc1 | 108 | -1 | 4 | 44* | 2
c1ccc(-c2nc(NC3CCCC3)c3ccccc3n2)cc1 | 110 | 62* | -1 | 1 | -4
Cc1cc(C)n2nc(C(=O)OCC(=O)c3ccccc3Cl)nc2n1 | 93 | 0 | -2 | 1 | 2
CCOC(=O)Cc1cn(C(=O)OC(C)(C)C)c2ccccc12 | 99 | 2 | -2 | -1 | 0
N#CC1=C(SCc2ccccc2)NC(=O)CC1c1cccc(O)c1 (stereo not given) | 83* | -1 | 6 | -6 | -2
CNC(=O)CSc1nc2cc(S(=O)(=O)Nc3ccc(OC)cc3)ccc2o1 | -4.7* | 0 | -11 | 0 | -3
CNC(=S)N/N=C/c1ccc(-c2cc([N+](=O)[O-])ccc2Cl)o1 | -12* | 1 | 2 | -8 | 2
CCn1c(SCc2ccccc2)nc2cc(S(N)(=O)=O)ccc21 | . | 0 | -1 | 2 | -3
O=C(COC(=O)CNC(=O)c1ccccc1F)Nc1ccc2[nH]c(=O)[nH]c2c1 | 83 | 1 | -4 | 26 | -2
SMILES | DSG3 Ab inh | LMPTP block | Scp1 inh | SUMO1 PPI mod | STEP block
COc1ccc(-c2noc(CCC(=O)N3CCN(c4ccccc4Cl)CC3)n2)cc1 | 95 | 3 | -4 | 3 | 2
Cc1ccc(C(=O)NCCNC(=O)c2ccco2)cn1 | 95 | -1 | -4 | 1 | -2
CCN1/C(=C/C=C/c2oc3ccc(-c4ccccc4)cc3[n+]2CC)Oc2ccc(-c3ccccc3)cc21 | . | 14 | 18 | 57* | i
O=C(CN1CCN(S(=O)(=O)c2ccc(Cl)cc2)CC1)N1CCCC1 | 99 | 0 | -6 | -3 | 0
Cc1cc(C(C)(C)C)cc(C)c1Cn1c2[n+](c3ccc(C(F)(F)F)cc31)CCCCC2 | 111 | 0 | 66* | -19 | 0
O=C(/C=C/c1ccco1)Nc1cccc2cccnc12 | 95 | 50* | 1 | 28 | 2
O=C(OCCc1ccccc1)c1cc(O)c(O)c(O)c1 | 98 | 3 | 43 | 7 | 1
CC1CCN(C(=O)CS(=O)(=O)Cc2ccccc2)CC1 | 104 | 0 | -5 | 6 | -2
FC(F)(F)c1ccccc1Cc1c(-c2ccco2)nc2ccc(Br)cn12 | . | 1 | . | -5 | -4
Cc1ccc(C(=O)COc2ccc3c(C)cc(=O)oc3c2)cc1 | 94 | 0 | -12 | -4 | 1
COc1ccc(CCNC(=O)C2CCN(C(=O)c3cccc(Cl)c3)CC2)cc1OC | 116 | -2 | -7 | 3 | -4
COc1ccccc1N1CCN(C(=O)c2cc3cc(Cl)ccc3[nH]2)CC1 | 104 | 1 | -2 | 0 | -1
CCOC(=O)Cc1csc(SCn2nnc3ccccc3c2=O)n1 | 102 | -2 | 4 | -6 | 9
COc1cc(OC)cc(-c2c(Sc3ccccc3)c3cc(-c4ccc(OC)nc4)ccc3n2C)c1 | . | 4 | . | -21 | .
CN(Cc1ccccc1)S(=O)(=O)c1ccc(C(=O)Nc2nnc(C3CC3)o2)cc1 | 58* | 0 | -10 | 3 | 3
CCOC(=O)Cc1csc(-n2sc3ccccc3c2=O)n1 | 44* | 1 | 74* | 10 | -1
CCc1cccc(NC(=O)Cn2c(=O)n(CCC(=O)NCC3CCCO3)c(=O)c3cc(OC)c(OC)cc32)c1 (stereo not given) | 101 | 0 | -5 | -1 | -1
CC1=CC(=C(C#N)C#N)C=C(C)N1Cc1ccc(Cl)cc1 | -3.8* | 1 | -2 | -10 | 0
Cc1cc(NS(=O)(=O)c2ccc(Nc3nc(-c4sc(N)nc4C)cs3)cc2)no1 | 98 | 12 | 23 | 51* | 2
CCC(C(=O)NCc1ccc(F)cc1)N(CCc1ccccc1)C(=O)c1snc(C(N)=O)c1N (stereo not given) | 108 | 2 | -3 | -9 | 0
CCCC(C(=O)Nc1cccc(S(=O)(=O)N2CCCC2)c1)c1ccccc1 (stereo not given) | 8.0* | 1 | -7 | 1 | -2
CC12CCC(C(=O)Nc3ccncc3)(CC1O)C2(C)C (stereo not given) | . | -1 | -5 | 3 | -1
O=C(Nc1ccc(NC(=O)c2cccs2)cc1)c1cccs1 | 22* | 0 | -4 | 1 | -1
c1coc(-c2nc(-c3ccco3)c(-c3ccco3)nc2-c2ccco2)c1 | 88 | 82* | 93* | 83* | 94*
CC(C)CN(C(=O)CSc1nnnn1-c1ccccc1)c1c(N)n(CC(C)C)c(=O)[nH]c1=O | 99 | -1 | -4 | -1 | 6
